{
  "source": "ChEMBL document CHEMBL4325893",
  "about": "“Synthesis and antibacterial profiles of targeted triclosan derivatives” (2019)",
  "key": {"Staphylococcus aureus [1]": {"system": "Staphylococcus aureus", "experiment": "Antibacterial activity against Staphylococcus aureus ATCC 6538 after 18 hrs", "format": "functional", "conditions": "ATCC 6538, 18 h", "procedure,_shortened": "(§1)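 Broth microdilution in Nutrient Broth No. 2; stocks in ethanol diluted to 0.01–128 µg/ml (triclosan) or 0.25–256 µg/ml (glycosides). Overnight 37 °C NB2 cultures diluted 1 in 10^4 in saline and added to the dilutions. Incubation at 37 °C with agitation, OD read every 15 min; MIC is the lowest concentration preventing any OD rise after 18 h.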"}, "Staphylococcus aureus [2]": {"system": "Staphylococcus aureus", "experiment": "Antibacterial activity against Staphylococcus aureus ATCC 6538P after 18 hrs", "format": "functional", "procedure,_shortened": "as §1"}, "Staphylococcus aureus [3]": {"system": "Staphylococcus aureus", "experiment": "Antibacterial activity against Staphylococcus aureus ATCC 9144 after 18 hrs", "format": "functional", "conditions": "ATCC 9144, 18 h", "procedure,_shortened": "as §1"}, "Staphylococcus aureus [4]": {"system": "Staphylococcus aureus", "experiment": "Antibacterial activity against Staphylococcus aureus ATCC 25923 after 18 hrs", "format": "functional", "conditions": "ATCC 25923, 18 h", "procedure,_shortened": "as §1"}, "Staphylococcus aureus [5]": {"system": "Staphylococcus aureus", "experiment": "Antibacterial activity against Staphylococcus aureus ATCC 29213 after 18 hrs", "format": "functional", "conditions": "ATCC 29213, 18 h", "procedure,_shortened": "as §1"}, "Staphylococcus aureus [6]": {"system": "Staphylococcus aureus", "experiment": "Antibacterial activity against Staphylococcus aureus NCTC 13758 after 18 hrs", "format": "functional", "conditions": "NCTC 13758, 18 h", "procedure,_shortened": "as §1"}, "Staphylococcus aureus [7]": {"system": "Staphylococcus aureus", "experiment": "Antibacterial activity against Staphylococcus aureus OCC 104 after 18 hrs", "format": "functional", "conditions": "OCC 104, 18 h", "procedure,_shortened": "as §1"}, "Staphylococcus aureus [8]": {"system": "Staphylococcus aureus", "experiment": "Antibacterial activity against Staphylococcus aureus OCC 106 after 18 hrs", "format": "functional", "conditions": "OCC 106, 18 h", "procedure,_shortened": "as §1"}, "[9]": {"system": "Staphylococcus epidermidis", "experiment": "Antibacterial activity against Staphylococcus epidermidis 155 after 18 hrs", "format": "functional", "conditions": "Staphylococcus epidermidis, 155, 18 h", "procedure,_shortened": "as §1"}, "[10]": {"system": "Staphylococcus epidermidis", "experiment": "Antibacterial activity against Staphylococcus epidermidis ATCC 12228 after 18 hrs", "format": "functional", "conditions": "ATCC 12228, 18 h", "procedure,_shortened": "as §1"}, "[11]": {"system": "Staphylococcus epidermidis", "experiment": "Antibacterial activity against Staphylococcus epidermidis ATCC 14990 after 18 hrs", "format": "functional", "conditions": "ATCC 14990, 18 h", "procedure,_shortened": "as §1"}, "[12]": {"system": "Staphylococcus haemolyticus", "experiment": "Antibacterial activity against Staphylococcus haemolyticus OCC 2223 after 18 hrs", "format": "functional", "conditions": "OCC 2223, 18 h", "procedure,_shortened": "(§2)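 Broth microdilution in Nutrient Broth No. 2. Ethanol stocks were diluted in broth to 0.01–128 µg/ml for triclosan and 0.25–256 µg/ml for glycosides. Overnight 37°C NB2 cultures were diluted 1 in 10^4 in saline and added to the wells. Plates were incubated at 37°C with OD read every 15 min after agitation. MIC was the lowest concentration giving no OD increase at 18 h.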"}, "[13]": {"system": "Staphylococcus saprophyticus", "experiment": "Antibacterial activity against Staphylococcus saprophyticus ATCC 15305 after 18 hrs", "format": "functional", "conditions": "ATCC 15305, 18 h", "procedure,_shortened": "as §2"}, "Streptococcus agalactiae": {"system": "Streptococcus agalactiae", "experiment": "Antibacterial activity against Streptococcus agalactiae OCC 182 after 18 hrs", "format": "functional", "conditions": "OCC 182, 18 h", "procedure,_shortened": "as §2"}, "Streptococcus pneumoniae [14]": {"system": "Streptococcus pneumoniae", "experiment": "Antibacterial activity against Streptococcus pneumoniae 6305 after 18 hrs", "format": "functional", "conditions": "Streptococcus pneumoniae, 6305, 18 h", "procedure,_shortened": "as §2"}, "Streptococcus pneumoniae [15]": {"system": "Streptococcus pneumoniae", "experiment": "Antibacterial activity against Streptococcus pneumoniae ATCC 49619 after 18 hrs", "format": "functional", "conditions": "ATCC 49619, 18 h", "procedure,_shortened": "as §2"}, "Streptococcus pyogenes": {"system": "Streptococcus pyogenes", "experiment": "Antibacterial activity against Streptococcus pyogenes ATCC 19615 after 18 hrs", "format": "functional", "conditions": "ATCC 19615, 18 h", "procedure,_shortened": "as §2"}, "Streptococcus viridans": {"system": "Streptococcus viridans", "experiment": "Antibacterial activity against Streptococcus viridans OCC 234 after 18 hrs", "format": "functional", "conditions": "OCC 234, 18 h", "procedure,_shortened": "as §2"}, "[16]": {"system": "Salmonella enterica subsp. enterica serovar Abony", "experiment": "Antibacterial activity against Salmonella enterica subspecies enterica serotype Abony NCTC 6017 after 18 hrs", "format": "functional", "conditions": "NCTC 6017, 18 h", "procedure,_shortened": "as §1"}, "[17]": {"experiment": "Antibacterial activity against Salmonella enterica subspecies enterica serotype Arizonae OCC 706 after 18 hrs", "format": "functional, Salmonella enterica subsp. enterica serovar Arizonae", "conditions": "OCC 706, 18 h", "procedure,_shortened": "as §1"}, "[18]": {"experiment": "Antibacterial activity against Salmonella enterica subspecies enterica serotype Dublin OCC 627 after 18 hrs", "format": "functional, Salmonella enterica subsp. enterica serovar Dublin", "conditions": "OCC 627, 18 h", "procedure,_shortened": "as §1"}, "Salmonella enteritidis": {"system": "Salmonella enteritidis", "experiment": "Antibacterial activity against Salmonella enterica subspecies enterica serotype Enteritidis 13076 after 18 hrs", "format": "functional, Salmonella enterica subsp. enterica serovar Enteritidis", "conditions": "Salmonella enterica, 13076, 18 h", "procedure,_shortened": "as §1"}, "[19]": {"experiment": "Antibacterial activity against Salmonella enterica subspecies enterica serotype Indiana OCC 597 after 18 hrs", "format": "functional, Salmonella enterica subsp. enterica serovar Indiana", "conditions": "OCC 597, 18 h", "procedure,_shortened": "as §1"}, "[20]": {"experiment": "Antibacterial activity against Salmonella enterica subspecies enterica serotype Infantis OCC 2133 after 18 hrs", "format": "functional, Salmonella enterica subsp. enterica serovar Infantis", "conditions": "OCC 2133, 18 h", "procedure,_shortened": "as §1"}, "[21]": {"experiment": "Antibacterial activity against Salmonella enterica subspecies enterica serotype Nottingham NCTC 7832 after 18 hrs", "format": "functional, Salmonella enterica subsp. enterica serovar Nottingham", "conditions": "NCTC 7832, 18 h", "procedure,_shortened": "as §1"}, "[22]": {"experiment": "Antibacterial activity against Salmonella enterica subspecies enterica serotype Poona NCTC 4840 after 18 hrs", "format": "functional, Salmonella enterica subsp. enterica serovar Poona", "conditions": "NCTC 4840, 18 h", "procedure,_shortened": "as §1"}, "[23]": {"experiment": "Antibacterial activity against Salmonella enterica subspecies enterica serotype Pullorum OCC 273 after 18 hrs", "format": "functional, Salmonella enterica subsp. enterica serovar Pullorum", "conditions": "OCC 273, 18 h", "procedure,_shortened": "as §1"}, "Salmonella typhimurium": {"system": "Salmonella typhimurium", "experiment": "Antibacterial activity against Salmonella enterica subspecies enterica serotype typhimurium ATCC 14028 after 18 hrs", "format": "functional, Salmonella enterica subsp. enterica serovar Typhimurium", "conditions": "ATCC 14028, 18 h", "procedure,_shortened": "as §1"}, "[24]": {"experiment": "Antibacterial activity against Salmonella enterica subspecies enterica serotype Virchow NCTC 5742 after 18 hrs", "format": "functional, Salmonella enterica subsp. enterica serovar Virchow", "conditions": "NCTC 5742, 18 h", "procedure,_shortened": "as §1"}},
  "data": [
    {"smiles": "O[C@@H]1[C@H](Oc2cc(Cl)ccc2Oc2ccc(Cl)cc2Cl)OC[C@@H](O)[C@H]1O", "values": [
      {"measurement": "MIC", "setting": "Staphylococcus aureus [1]", "value": "4 to 8", "unit": "µg/mL"},
      {"measurement": "MIC", "setting": "Staphylococcus aureus [2]", "value": "4 to 8", "unit": "µg/mL"},
      {"measurement": "MIC", "setting": "Staphylococcus aureus [3]", "value": "4 to 8", "unit": "µg/mL"},
      {"measurement": "MIC", "setting": "Staphylococcus aureus [4]", "value": "4 to 8", "unit": "µg/mL"},
      {"measurement": "MIC", "setting": "Staphylococcus aureus [5]", "value": "4 to 8", "unit": "µg/mL"},
      {"measurement": "MIC", "setting": "Staphylococcus aureus [6]", "value": "4 to 8", "unit": "µg/mL"},
      {"measurement": "MIC", "setting": "Staphylococcus aureus [7]", "value": "4 to 8", "unit": "µg/mL"},
      {"measurement": "MIC", "setting": "Staphylococcus aureus [8]", "value": "4 to 8", "unit": "µg/mL"},
      {"measurement": "MIC", "setting": "[9]", "value": "8 to 16", "unit": "µg/mL"},
      {"measurement": "MIC", "setting": "[10]", "value": "8 to 16", "unit": "µg/mL"},
      {"measurement": "MIC", "setting": "[11]", "value": "8 to 16", "unit": "µg/mL"},
      {"measurement": "MIC", "setting": "[12]", "value": 128, "unit": "µg/mL"},
      {"measurement": "MIC", "setting": "[13]", "value": 64, "unit": "µg/mL"},
      {"measurement": "MIC", "setting": "Streptococcus agalactiae", "value": 128, "unit": "µg/mL"},
      {"measurement": "MIC", "setting": "Streptococcus pneumoniae [14]", "value": 64, "unit": "µg/mL"},
      {"measurement": "MIC", "setting": "Streptococcus pneumoniae [15]", "value": 64, "unit": "µg/mL"},
      {"measurement": "MIC", "setting": "Streptococcus pyogenes", "value": 32, "unit": "µg/mL"},
      {"measurement": "MIC", "setting": "Streptococcus viridans", "value": 128, "unit": "µg/mL"},
      {"measurement": "MIC", "setting": "[16]", "value": "32 to 64", "unit": "µg/mL"},
      {"measurement": "MIC", "setting": "[17]", "value": "32 to 64", "unit": "µg/mL"},
      {"measurement": "MIC", "setting": "[18]", "value": "32 to 64", "unit": "µg/mL"},
      {"measurement": "MIC", "setting": "Salmonella enteritidis", "value": "32 to 64", "unit": "µg/mL"},
      {"measurement": "MIC", "setting": "[19]", "value": "32 to 64", "unit": "µg/mL"},
      {"measurement": "MIC", "setting": "[20]", "value": "32 to 64", "unit": "µg/mL"},
      {"measurement": "MIC", "setting": "[21]", "value": "32 to 64", "unit": "µg/mL"},
      {"measurement": "MIC", "setting": "[22]", "value": "32 to 64", "unit": "µg/mL"},
      {"measurement": "MIC", "setting": "[23]", "value": "32 to 64", "unit": "µg/mL"},
      {"measurement": "MIC", "setting": "Salmonella typhimurium", "value": "32 to 64", "unit": "µg/mL"},
      {"measurement": "MIC", "setting": "[24]", "value": "32 to 64", "unit": "µg/mL"}
    ]}
  ]
}
